Measured values from ChEMBL document CHEMBL1157864, “Synthesis of some novel 2-substituted-5-[isopropylthiazole] clubbed 1,2,4-triazole and 1,3,4-oxadiazoles as potential antimicrobial and antitubercular agents” (Eur J Med Chem, 2010).
Values after ≈ are worked out from the molar mass of the structure shown.

Each molecule was assayed on Candida tropicalis (assay: Antimicrobial activity against Candida tropicalis ATCC 1369 after 24 hrs by broth microdilution assay). Details: ATCC 1369, 24 h.
Assay type: functional
In short: (§1)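 Broth dilution MIC. Stock is 10 mg compound in 1 mL DMSO, serially diluted in Mueller–Hinton broth for bacteria or Sabouraud liquid medium for yeasts and mould. Tubes are inoculated at 10⁵ cfu/mL and incubated at 37 °C for 24 h. Controls are medium alone and medium with DMSO at matching dilutions. MIC is the lowest concentration giving complete growth inhibition.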

Compound | MIC [µg/mL]
CC(C)c1csc(-c2nnc(S)n2/N=C/c2ccc(Br)cc2)n1 | 62.5 (≈ 153 µM)
COc1cc(/C=N/n2c(S)nnc2-c2nc(C(C)C)cs2)cc(OC)c1OC | 125 (≈ 298 µM)
Cc1ccc(-c2nnc(-c3nc(C(C)C)cs3)o2)cc1 | 125 (≈ 438 µM)
COc1ccc(-c2nnc(-c3nc(C(C)C)cs3)o2)cc1 | 31.2 (≈ 104 µM)
CC(=O)N1N=C(c2nc(C(C)C)cs2)OC1(C)c1ccc(O)cc1 (stereo not given) | 31.2 (≈ 90.5 µM)
COc1ccc(C2(C)OC(c3nc(C(C)C)cs3)=NN2C(C)=O)cc1 (stereo not given) | 8 (≈ 22.3 µM)
CC(=O)N1N=C(c2nc(C(C)C)cs2)OC1(C)c1ccc([N+](=O)[O-])cc1 (stereo not given) | 62.5 (≈ 167 µM)

The molecules below were run on Staphylococcus aureus (assay: Antimicrobial activity against Staphylococcus aureus ATCC 11632 after 24 hrs by broth microdilution assay). Details: ATCC 11632, 24 h.
Assay type: functional
In short: as §1

Compound | MIC [µg/mL]
CC(C)c1csc(-c2nnc(S)n2/N=C/c2ccc(Br)cc2)n1 | 62.5 (≈ 153 µM)
COc1cc(/C=N/n2c(S)nnc2-c2nc(C(C)C)cs2)cc(OC)c1OC | 125 (≈ 298 µM)
Cc1ccc(-c2nnc(-c3nc(C(C)C)cs3)o2)cc1 | 31.2 (≈ 110 µM)
COc1ccc(-c2nnc(-c3nc(C(C)C)cs3)o2)cc1 | 31.2 (≈ 104 µM)
CC(=O)N1N=C(c2nc(C(C)C)cs2)OC1(C)c1ccc(O)cc1 (stereo not given) | 16 (≈ 46.3 µM)
COc1ccc(C2(C)OC(c3nc(C(C)C)cs3)=NN2C(C)=O)cc1 (stereo not given) | 31.2 (≈ 86.9 µM)
CC(=O)N1N=C(c2nc(C(C)C)cs2)OC1(C)c1ccc([N+](=O)[O-])cc1 (stereo not given) | 31.2 (≈ 83.5 µM)

What follows are molecules tested on Escherichia coli (assay: Antimicrobial activity against Escherichia coli ATCC 10536 after 24 hrs by broth microdilution assay). Details: ATCC 10536, 24 h.
Assay type: functional
In short: as §1

Compound | MIC [µg/mL]
CC(C)c1csc(-c2nnc(S)n2/N=C/c2ccc(Br)cc2)n1 | 62.5 (≈ 153 µM)
COc1cc(/C=N/n2c(S)nnc2-c2nc(C(C)C)cs2)cc(OC)c1OC | 62.5 (≈ 149 µM)
Cc1ccc(-c2nnc(-c3nc(C(C)C)cs3)o2)cc1 | 62.5 (≈ 219 µM)
COc1ccc(-c2nnc(-c3nc(C(C)C)cs3)o2)cc1 | 16 (≈ 53.1 µM)
CC(=O)N1N=C(c2nc(C(C)C)cs2)OC1(C)c1ccc(O)cc1 (stereo not given) | 16 (≈ 46.3 µM)
COc1ccc(C2(C)OC(c3nc(C(C)C)cs3)=NN2C(C)=O)cc1 (stereo not given) | 125 (≈ 348 µM)
CC(=O)N1N=C(c2nc(C(C)C)cs2)OC1(C)c1ccc([N+](=O)[O-])cc1 (stereo not given) | 16 (≈ 42.7 µM)

The molecules below were run on Pseudomonas aeruginosa (assay: Antimicrobial activity against Pseudomonas aeruginosa ATCC 10145 after 24 hrs by broth microdilution assay). Details: ATCC 10145, 24 h.
Assay type: functional
In short: as §1

Compound | MIC [µg/mL]
CC(C)c1csc(-c2nnc(S)n2/N=C/c2ccc(Br)cc2)n1 | 62.5 (≈ 153 µM)
COc1cc(/C=N/n2c(S)nnc2-c2nc(C(C)C)cs2)cc(OC)c1OC | 125 (≈ 298 µM)
Cc1ccc(-c2nnc(-c3nc(C(C)C)cs3)o2)cc1 | 125 (≈ 438 µM)
COc1ccc(-c2nnc(-c3nc(C(C)C)cs3)o2)cc1 | 16 (≈ 53.1 µM)
CC(=O)N1N=C(c2nc(C(C)C)cs2)OC1(C)c1ccc(O)cc1 (stereo not given) | 62.5 (≈ 181 µM)
COc1ccc(C2(C)OC(c3nc(C(C)C)cs3)=NN2C(C)=O)cc1 (stereo not given) | 125 (≈ 348 µM)
CC(=O)N1N=C(c2nc(C(C)C)cs2)OC1(C)c1ccc([N+](=O)[O-])cc1 (stereo not given) | 31.2 (≈ 83.5 µM)

What follows are molecules tested on Saccharomyces cerevisiae (assay: Antimicrobial activity against Saccharomyces cerevisiae ATCC 9763 after 24 hrs by broth microdilution assay). Details: ATCC 9763, 24 h.
Assay type: functional
In short: as §1

Compound | MIC [µg/mL]
CC(C)c1csc(-c2nnc(S)n2/N=C/c2ccc(Br)cc2)n1 | 125 (≈ 306 µM)
COc1cc(/C=N/n2c(S)nnc2-c2nc(C(C)C)cs2)cc(OC)c1OC | 62.5 (≈ 149 µM)
Cc1ccc(-c2nnc(-c3nc(C(C)C)cs3)o2)cc1 | 62.5 (≈ 219 µM)
COc1ccc(-c2nnc(-c3nc(C(C)C)cs3)o2)cc1 | 31.2 (≈ 104 µM)
CC(=O)N1N=C(c2nc(C(C)C)cs2)OC1(C)c1ccc(O)cc1 (stereo not given) | 31.2 (≈ 90.5 µM)
COc1ccc(C2(C)OC(c3nc(C(C)C)cs3)=NN2C(C)=O)cc1 (stereo not given) | 4 (≈ 11.1 µM)
CC(=O)N1N=C(c2nc(C(C)C)cs2)OC1(C)c1ccc([N+](=O)[O-])cc1 (stereo not given) | 31.2 (≈ 83.5 µM)

The molecules below were run on Mycobacterium tuberculosis (assay: Antimycobacterial activity against Mycobacterium tuberculosis H37Rv after 21 days by broth dilution assay). Details: 504 h.
Assay type: functional
In short: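 Middlebrook 7H9 broth with 10% albumin-dextrose-catalase and 0.2% glycerol; frozen culture thawed, diluted to 10⁵ cfu/mL and used as inoculum. Compounds taken up in DMSO and diluted twice in broth, 1.3% DMSO final. Incubated at 37 °C. Growth judged by eye against drug-free and inoculum-free controls and isoniazid. MIC is the lowest concentration inhibiting ≥99% of the starting population.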

Compound | MIC [µg/mL]
CC(C)c1csc(-c2nnc(S)n2/N=C/c2ccc(Br)cc2)n1 | 125 (≈ 306 µM)
COc1cc(/C=N/n2c(S)nnc2-c2nc(C(C)C)cs2)cc(OC)c1OC | 125 (≈ 298 µM)
Cc1ccc(-c2nnc(-c3nc(C(C)C)cs3)o2)cc1 | 16 (≈ 56.1 µM)
COc1ccc(-c2nnc(-c3nc(C(C)C)cs3)o2)cc1 | 16 (≈ 53.1 µM)
CC(=O)N1N=C(c2nc(C(C)C)cs2)OC1(C)c1ccc(O)cc1 (stereo not given) | 62.5 (≈ 181 µM)
COc1ccc(C2(C)OC(c3nc(C(C)C)cs3)=NN2C(C)=O)cc1 (stereo not given) | 62.5 (≈ 174 µM)
CC(=O)N1N=C(c2nc(C(C)C)cs2)OC1(C)c1ccc([N+](=O)[O-])cc1 (stereo not given) | 125 (≈ 334 µM)

What follows are molecules tested on Bacillus subtilis (assay: Antimicrobial activity against Bacillus subtilis ATCC 60511 after 24 hrs by broth microdilution assay). Details: ATCC 60511, 24 h.
Assay type: functional
In short: as §1

Compound | MIC [µg/mL]
CC(C)c1csc(-c2nnc(S)n2/N=C/c2ccc(Br)cc2)n1 | 125 (≈ 306 µM)
COc1cc(/C=N/n2c(S)nnc2-c2nc(C(C)C)cs2)cc(OC)c1OC | 125 (≈ 298 µM)
Cc1ccc(-c2nnc(-c3nc(C(C)C)cs3)o2)cc1 | 31.2 (≈ 110 µM)
COc1ccc(-c2nnc(-c3nc(C(C)C)cs3)o2)cc1 | 31.2 (≈ 104 µM)
CC(=O)N1N=C(c2nc(C(C)C)cs2)OC1(C)c1ccc(O)cc1 (stereo not given) | 31.2 (≈ 90.5 µM)
COc1ccc(C2(C)OC(c3nc(C(C)C)cs3)=NN2C(C)=O)cc1 (stereo not given) | 31.2 (≈ 86.9 µM)
CC(=O)N1N=C(c2nc(C(C)C)cs2)OC1(C)c1ccc([N+](=O)[O-])cc1 (stereo not given) | 62.5 (≈ 167 µM)

What follows are molecules tested on Klebsiella pneumoniae (assay: Antimicrobial activity against Klebsiella pneumoniae ATCC 10031 after 24 hrs by broth microdilution assay). Details: ATCC 10031, 24 h.
Assay type: functional
In short: as §1

Compound | MIC [µg/mL]
CC(C)c1csc(-c2nnc(S)n2/N=C/c2ccc(Br)cc2)n1 | 125 (≈ 306 µM)
COc1cc(/C=N/n2c(S)nnc2-c2nc(C(C)C)cs2)cc(OC)c1OC | 62.5 (≈ 149 µM)
Cc1ccc(-c2nnc(-c3nc(C(C)C)cs3)o2)cc1 | 125 (≈ 438 µM)
COc1ccc(-c2nnc(-c3nc(C(C)C)cs3)o2)cc1 | 31.2 (≈ 104 µM)
CC(=O)N1N=C(c2nc(C(C)C)cs2)OC1(C)c1ccc(O)cc1 (stereo not given) | 16 (≈ 46.3 µM)
COc1ccc(C2(C)OC(c3nc(C(C)C)cs3)=NN2C(C)=O)cc1 (stereo not given) | 125 (≈ 348 µM)
CC(=O)N1N=C(c2nc(C(C)C)cs2)OC1(C)c1ccc([N+](=O)[O-])cc1 (stereo not given) | 62.5 (≈ 167 µM)

Each molecule was assayed on Enterococcus faecalis (assay: Antimicrobial activity against Streptococcus faecalis ATCC 14506 after 24 hrs by broth microdilution assay). Details: ATCC 14506, 24 h.
Assay type: functional
In short: as §1

Compound | MIC [µg/mL]
CC(C)c1csc(-c2nnc(S)n2/N=C/c2ccc(Br)cc2)n1 | 125 (≈ 306 µM)
COc1cc(/C=N/n2c(S)nnc2-c2nc(C(C)C)cs2)cc(OC)c1OC | 62.5 (≈ 149 µM)
Cc1ccc(-c2nnc(-c3nc(C(C)C)cs3)o2)cc1 | 16 (≈ 56.1 µM)
COc1ccc(-c2nnc(-c3nc(C(C)C)cs3)o2)cc1 | 31.2 (≈ 104 µM)
CC(=O)N1N=C(c2nc(C(C)C)cs2)OC1(C)c1ccc(O)cc1 (stereo not given) | 31.2 (≈ 90.5 µM)
COc1ccc(C2(C)OC(c3nc(C(C)C)cs3)=NN2C(C)=O)cc1 (stereo not given) | 125 (≈ 348 µM)
CC(=O)N1N=C(c2nc(C(C)C)cs2)OC1(C)c1ccc([N+](=O)[O-])cc1 (stereo not given) | 62.5 (≈ 167 µM)

What follows are molecules tested on Aspergillus niger (assay: Antimicrobial activity against Aspergillus niger ATCC 6275 after 24 hrs by broth microdilution assay). Details: ATCC 6275, 24 h.
Assay type: functional
In short: as §1

Compound | MIC [µg/mL]
CC(C)c1csc(-c2nnc(S)n2/N=C/c2ccc(Br)cc2)n1 | 62.5 (≈ 153 µM)
COc1cc(/C=N/n2c(S)nnc2-c2nc(C(C)C)cs2)cc(OC)c1OC | 62.5 (≈ 149 µM)
Cc1ccc(-c2nnc(-c3nc(C(C)C)cs3)o2)cc1 | 31.2 (≈ 110 µM)
COc1ccc(-c2nnc(-c3nc(C(C)C)cs3)o2)cc1 | 31.2 (≈ 104 µM)
CC(=O)N1N=C(c2nc(C(C)C)cs2)OC1(C)c1ccc(O)cc1 (stereo not given) | 125 (≈ 362 µM)
COc1ccc(C2(C)OC(c3nc(C(C)C)cs3)=NN2C(C)=O)cc1 (stereo not given) | 8 (≈ 22.3 µM)
CC(=O)N1N=C(c2nc(C(C)C)cs2)OC1(C)c1ccc([N+](=O)[O-])cc1 (stereo not given) | 31.2 (≈ 83.5 µM)
